Test [1] relates to AML01 primary AML specimen. Put plainly: Cell viability of primary AML specimen AML01. Type of test: cell-based. The note with it: Homo sapiens, AML01, read-out: AML01 LC50. Summed up:
(§1)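 Primary AML samples came from consenting donors. Live mononuclear cells were isolated on a Ficoll-Paque density gradient and cryopreserved, with 40–70% viability after thawing. Cells were kept at 37 °C, humidified, 5% CO2.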

Test [2] addresses T1, P450BM3 variant V-H10(A87I) (Priestia megaterium, UniProt P14779, A181T/A185V/A198V/A291V/E253G/F206C/F88I/H237Q/L354V/P143S/R256S/S227R/T176I/V79N).
T1 sequence (P14779 1-1049 V79N/F88I/P143S/T176I/A181T/A185V/A198V/F206C/S227R/H237Q/E253G/R256S/A291V/L354V): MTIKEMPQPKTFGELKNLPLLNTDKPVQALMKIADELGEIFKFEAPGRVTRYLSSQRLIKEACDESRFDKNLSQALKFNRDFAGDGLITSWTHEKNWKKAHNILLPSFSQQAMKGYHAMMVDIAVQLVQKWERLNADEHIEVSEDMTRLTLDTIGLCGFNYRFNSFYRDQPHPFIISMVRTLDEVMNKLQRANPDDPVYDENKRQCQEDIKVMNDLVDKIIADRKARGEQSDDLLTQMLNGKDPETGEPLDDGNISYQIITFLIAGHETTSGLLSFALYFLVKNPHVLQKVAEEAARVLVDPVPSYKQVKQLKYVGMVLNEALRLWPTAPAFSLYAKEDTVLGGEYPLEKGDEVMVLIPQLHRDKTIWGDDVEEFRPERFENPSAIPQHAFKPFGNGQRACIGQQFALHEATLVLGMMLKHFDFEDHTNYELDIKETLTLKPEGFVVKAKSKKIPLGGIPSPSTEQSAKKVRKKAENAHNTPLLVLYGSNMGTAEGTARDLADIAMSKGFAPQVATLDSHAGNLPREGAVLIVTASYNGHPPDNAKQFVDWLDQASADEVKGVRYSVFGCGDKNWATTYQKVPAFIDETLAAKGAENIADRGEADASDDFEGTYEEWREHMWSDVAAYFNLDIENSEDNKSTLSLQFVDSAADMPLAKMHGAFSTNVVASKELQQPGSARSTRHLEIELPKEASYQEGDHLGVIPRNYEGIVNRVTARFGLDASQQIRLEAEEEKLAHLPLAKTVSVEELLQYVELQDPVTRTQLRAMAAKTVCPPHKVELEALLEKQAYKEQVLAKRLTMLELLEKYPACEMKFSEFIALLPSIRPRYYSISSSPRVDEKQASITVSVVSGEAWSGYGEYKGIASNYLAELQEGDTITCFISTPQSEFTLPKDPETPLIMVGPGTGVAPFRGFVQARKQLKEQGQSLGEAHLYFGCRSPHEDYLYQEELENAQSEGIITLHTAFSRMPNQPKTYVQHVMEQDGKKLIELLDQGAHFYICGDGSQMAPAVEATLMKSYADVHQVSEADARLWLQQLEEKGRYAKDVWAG
Kind of test: Heme spin shift binding of MCL to P450 variant V-H10. More on the design: species or system Bacillus megaterium. The gist of the method:
(§2)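 Purified P450 (3 μM) in 50 mM potassium phosphate, pH 8.0, titrated with test compound (5–2000 μM) from a 50 mM ethanol stock. A difference spectrum (350–500 nm) was taken at each step. Absorbance change at 390/420 nm (high/low spin) was plotted against concentration, with KD from a nonlinear 1:1 binding fit. At least triplicate, room temperature.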

Test [3] relates to AML cells and LSCs. As to conditions: MCL vs PTL; cited from earlier work.
Test [4] relates to AML04 primary AML specimen. Put plainly: Cell viability of primary AML specimen AML04. Type of test: cell-based. As to conditions: Homo sapiens, read-out: AML04 LC50. Summed up:
as §1

Test [5] has as its system AML03 primary AML specimen. Kind of test: Cell viability of primary AML specimen AML03. It counts as cell-based. As to conditions: Homo sapiens, read-out: AML03 LC50. Summed up: as §1
The target of test [6] is T2, P450BM3 variant V-H10 (Priestia megaterium, UniProt P14779, A181T/A185V/A198V/A291V/E253G/F206C/F88A/H237Q/L354V/P143S/R256S/S227R/T176I/V79N).
T2 sequence (P14779 1-1049 V79N/F88A/P143S/T176I/A181T/A185V/A198V/F206C/S227R/H237Q/E253G/R256S/A291V/L354V): T1 sequence (P14779 1-1049 V79N/F88I/P143S/T176I/A181T/A185V/A198V/F206C/S227R/H237Q/E253G/R256S/A291V/L354V) with I88A
Kind of test: Heme spin shift binding of MCL to P450 variant V-H10. More on the design: species or system Bacillus megaterium. Summed up: as §2

Results on one compound are retold here after paper PMC8161485 (ACS Central Science, 2021).

Residue numbers refer to the chain shown, from its start.

`C=C1C(=O)O[C@H]2[C@H]1CCC(C)=C1CC[C@@](C)(O)[C@@H]12` [MCL, micheliolide]: the results for the CC50 in test [1], in test [4] and in test [5] were 18.8 µM, 22.1 µM and 15.7 µM, respectively. Besides, the values for the Kd in test [2] and in test [6] were 1250 ± 54 µM and 590 ± 90 µM, respectively. Further, the “LC50 in vitro relative to PTL (fold higher)” value in test [3] is roughly 3 fold.

By Kd is commonly meant a measure of binding affinity in units of concentration.
